Assay: Toxicity liver stage against HepG2, at 10uM
Format: cell-based
Parameters: test concentration 10 uM, cell line HepG2-A16-CD81EGFP
Details: human, HepG2-A16-CD81EGFP cells; read-out: INHIBITION
In short: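 Uninfected HepG2-A16-CD81EGFP cells, 3 × 10^3 per well, 1536-well, plated on prespotted compound at 10 μM final, parasite-free screening media added to match infected plates; puromycin 10 μM positive, DMSO 0.5% negative; run in parallel with 48 h PbLuc assay at 37 °C, 5% CO2; viability by CellTiter-Glo luminescence, normalized to controls.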

Structure (SMILES) | cytotoxicity at 10 µM [%]
c1cc(-c2nnc([C@H]3CCN(C4CCOCC4)C3)o2)ccn1 | -61.3
COc1ccc(CNc2c(N3CCN(C(C)=O)CC3)c(=O)c2=O)cc1 | -2.36
Cc1cnc2c(c1NCc1cccs1)c(=O)n(C)c(=O)n2C | 0.319
O=C(NCC1(O)CCOCC1)c1ccc(F)cc1 | -9.52
COC[C@@H]1CN(C)C(=O)[C@@H]2CCN(Cc3ccco3)CC[C@H]12 | -6.13
COCCN1CCc2ncc(CNc3cc(N(C)C)ncn3)n2CC1 | -1.95
c1cnn(Cc2nnc3n2CCCN(c2nccs2)C3)c1 | 9.37
CC(C)CN1C(=O)CO[C@@H]2CN(C(=O)CC(F)(F)F)C[C@H]21 | -1.74
Cc1cccc(C(=O)N2CCO[C@H]3[C@H](OCCN(C)C)CC[C@@H]32)n1 | 3.31
CN(C)C(=O)N1C[C@@H]2COC[C@]2(c2nnc(C3CC3)o2)C1 | -4.05
CC(C)CN1C(=O)CC(N2CCN(c3ccc(F)cc3)CC2)C1=O (stereo not drawn) | 6.56
O=C(CC1Cn2ncnc2NC1=O)Nc1cccc(C(F)(F)F)c1 (stereo not drawn) | 6.17
Cc1cnc(NC(=O)CSC2CCc3ccccc3NC2=O)s1 (stereo not drawn) | -2.34
CCOc1ccc(N2CCCN=C2NC(=O)c2cccc(C)c2)cc1 | 1.61
Cc1c(Cl)c(C(=O)NC(C)CN2CCOCC2)nn1C (stereo not drawn) | -1.77
Cc1cccc(Cc2cc(C)nc(C3CCCNC3)c2)c1 (stereo not drawn) | 1.58
CNc1cncc(C2CCCN2C(=O)c2ccc3c(c2)CCC3)n1 (stereo not drawn) | -15.1
COc1ccc(C2Nc3ccccc3C3=NCCCN32)cc1OC (stereo not drawn) | 6.05
NCc1cnn(-c2ccccc2C(=O)NCCCn2ccnc2)c1 | -3.01
CC1(C(=O)NCCc2ccc(F)cc2)CCOCC1 | 5.42
O=C(c1ccc(Cl)cc1)N1CCn2c(nn(-c3cccc(Cl)c3)c2=O)C1 | 5.84
CN(C(=O)CSc1ncc[nH]1)C1CC1 | 7.97

Structure (SMILES) | cytotoxicity at 10 µM [%]
Cc1cnc(N2CCC(OCCN3CCCCC3)C2)nc1C (stereo not drawn) | -43.9
CCNC(=O)c1ccc(NC(=O)N(C)Cc2cccn2C)c(C)c1 | -0.132
CCc1ccc(CNc2cc(-c3ccoc3C)nn2CCO)o1 | 0.485
Cc1cc(S(C)(=O)=O)c(C)c(S(=O)(=O)NCC2CCC2)c1 | 16.3
COc1ccc(C)cc1C(C)NS(=O)(=O)c1ccc2c(c1)CCC(=O)N2 (stereo not drawn) | -33
Cc1cc(CNC(=O)N2CCN(c3ccc(Cl)cn3)CC2)c(C)o1 | 13.9
Cc1nc(CNC(=O)N2CCN(c3ccc(Cl)cn3)CC2)sc1C | 3.92
CN(Cc1ccc2c(c1)OCCO2)c1ncc(S(N)(=O)=O)s1 | 0.482
CNC(=O)c1cccc(NC(=O)c2ccnc(N(C)C)c2)c1C | 4.9
CCOC(=O)C1CCN(C(=O)CN2CCCC2c2ccsc2)CC1 (stereo not drawn) | -5.42
CCn1nc(C)cc1C(=O)NCc1cc(N(C)C)nc2ccccc12 | 10.6
Cc1cc(S(=O)(=O)N2CCCc3cc(Br)ccc32)sc1C(=O)O | 2.91
COCCSCC(=O)NC1(c2cccc(Br)c2)CC1 | 13.3
CCOc1cc(CN(C)CCC(=O)OC)ccc1OC(F)F | -0.769
CCN(CC)C(CNS(=O)(=O)c1ccc(C(N)=O)cc1)c1ccco1 (stereo not drawn) | -8.64
Cc1sc2nc(C(F)(F)F)nc(N3CCCN(C)CC3)c2c1C | -26.8
O=C(C[S+]([O-])Cc1cccc(F)c1)NC1CCCC1 (stereo not drawn) | 1.79
CC(C(=O)Nc1ncccn1)N1CCC(n2ccnc2)CC1 (stereo not drawn) | -8.15
Cc1[nH]ccc1C(=O)N(C)C1CC(=O)N(Cc2ccccc2)C1=O (stereo not drawn) | 8.76
Cc1cnn(CCNC(C)c2nnc(-c3ccccc3)o2)c1 (stereo not drawn) | -2.4
CSCC(CCO)NC(=O)c1cccc(C)c1Cl (stereo not drawn) | 16.8
Cc1cccc(N2CCN(C(=O)c3c(C)nn(C)c3C)CC2)c1C | -7.28

Structure (SMILES) | cytotoxicity at 10 µM [%]
COc1ccc(NC(C)c2nnnn2-c2ccccc2)cc1F (stereo not drawn) | 12.1
CC(=O)NS(=O)(=O)c1ccc(F)c(C(F)(F)F)c1 | -4.73
Cc1cc2n(n1)CC(CNCCc1cnn(C)c1)CN2 (stereo not drawn) | 5.27
Cc1cc(C)cc(C(C)NC(=O)c2ccc(CS(C)(=O)=O)o2)c1 (stereo not drawn) | 2.49
CN(C)C(=O)CCS(=O)(=O)Cc1cc(Cl)c2c(c1)OCCO2 | 9.15
O=C(Cc1ccc(F)cc1)NCCNS(=O)(=O)C1CCCC1 | 9.31
CC(=O)N1CCN(CCNc2ncc(Br)cc2C)CC1 | 2.86
CC1c2ncc(COc3cccnc3)n2CCN1Cc1ccco1 (stereo not drawn) | -105
Cc1ccoc1C(=O)N1CC[C@H]2C[C@H](c3nnc(C4CC4)o3)O[C@@H]2C1 | -105
CCS(=O)(=O)N1CCC2(CC1)CN(c1ccsc1)C(=O)CO2 | -73.7
CNC(=O)[C@@]12CCO[C@@H]1CCN(S(=O)(=O)c1cc(C)cc(C)c1)C2 | -73.5
Cc1nc(COC[C@H]2CCC[C@]23CN(CC2CC2)CCO3)cs1 | -76.9
CNC(=O)C1=NOC2(CCN(Cc3nccs3)C2)C1 (stereo not drawn) | -73.4
Cc1noc([C@H]2C[C@@H]3CCN(C(=O)N(C)C)C[C@H]3O2)n1 | 2.8
COCCC(=O)N1CC2(CCN(Cc3ccoc3)C2)C1 | 8.47
CNCC(=O)Nc1ccc(-c2cnc(NCCS(C)(=O)=O)nc2)cc1 | -3.08
c1cc(CN2CCCN(c3ccc4cc[nH]c4n3)CC2)ccn1 | -9.98
CC(C)Cc1ncc2c(n1)CN(C(=O)Cn1c(=O)oc3ccccc31)C2 | -36.2
Cc1cc(C(F)(F)F)nc(CNC(=O)C2CCCCCN2C)n1 (stereo not drawn) | -46
COc1nc2c(cc1C(=O)N1CCCOC(CN3CCCC3)C1)CCC2 (stereo not drawn) | -48.8
O=C(NCC1CCN(Cc2cc3ccccc3[nH]2)C1)C1CCCCC1 (stereo not drawn) | 9.81
CCCN1CCC(Cc2nc(CN3CCN(C)CC3)no2)CC1 | 1.25

Structure (SMILES) | cytotoxicity at 10 µM [%]
Oc1ccccc1CN1CCC(n2cc(-c3ccc(F)cc3)nn2)CC1 | -2.68
COc1cc(S(=O)(=O)N2C[C@@H](C)[C@@](C)(O)C2)c(C)cc1C | -2.06
Cc1cc(C(=O)NCc2cccnc2N2CCCC(O)C2)c(C)o1 (stereo not drawn) | 16.3
O=C(c1cc(=O)n(-c2ccccc2)[nH]1)N1CCCC(c2ccn[nH]2)C1 (stereo not drawn) | -2.21
Oc1cccc(CN2CCN(C3CCc4ccccc4C3)CC2)c1 (stereo not drawn) | 6.42
CC(C)(O)CCc1cccc(C(=O)NCc2cnn3cccnc23)c1 | -44.8
O=C(NCc1nc(NC2CCCC2)c2cc(Cl)ccc2n1)c1cscn1 | 7.12
O=C(c1cc2c([nH]c1=O)CCC2)N1CCCCC1c1cccc(F)c1 (stereo not drawn) | -6.22
Cc1ccsc1-c1nc(CN(C)Cc2cc[nH]n2)c(C)o1 | 10.3
Cc1cc(F)ccc1N1CCC(N2C[C@@H](C)[C@@](C)(O)C2)CC1 | 8.79
CCCN1CCc2[nH]cnc2C12CCN(C(=O)CCn1cccn1)CC2 | 7.36
COC[C@]1(O)CCN(C(=O)c2cccc(CN(C)C)c2)CC1(C)C | 3.26
O=C(NC1CC1)c1nc(Cn2c(C(F)F)nc3ccccc32)no1 | 7.59
CCN(CCO)C[C@@H]1CN(c2nc(C)cc(C)n2)C[C@@H]1CO | -5.34
CC(C)[C@@H]1CN(CCCOc2ccc(F)cc2)C[C@H]1NS(C)(=O)=O | -46.4
CCC(CO)N(CC=C(C)C)Cc1ccsc1 (stereo not drawn) | 6.07
O=C(CCCn1cncn1)N1CCC2(CC1)[C@H](O)C[C@@H]2OCCO | 5.3
CC(=O)N1CCCC(Cc2cncc(Br)c2)CC1 (stereo not drawn) | 4.99
CC(Cn1cccn1)NC(=O)NCc1ccc(OC2CCCC2)nc1 (stereo not drawn) | -12.9
Cc1nc(COc2cccc(C#N)c2)no1 | -0.513
O=C(CN1CC(n2cccn2)C1)NCCCc1ccccc1 | -9.51
COC(=O)c1ccc(N2CCN(C(=O)c3cc(C)on3)C(C)C2)cc1 (stereo not drawn) | -7.85

Structure (SMILES) | cytotoxicity at 10 µM [%]
CC(C)c1nc(C2CCCN2CC(=O)Nc2ccc(Cl)cn2)no1 (stereo not drawn) | -3.13
Cc1cnn(CC(C)NCc2ccc(OCc3ccncc3)cc2)c1 (stereo not drawn) | 3.15
Fc1cccc(F)c1Cn1c(C2CCNCC2)cc2cccnc21 | -3.4
Cc1ccc(CN(CCCn2ccnc2)Cc2ccccc2O)s1 | -14.6
O=C(CO[C@@H]1CC[C@H]2[C@H]1OCCN2Cc1ccccn1)N1CCCC1 | -3.98
Cn1nc(C2CCCN(Cc3ccc(F)c(F)c3)C2)c2nccnc21 (stereo not drawn) | -2.9
Cc1noc(C)c1CN1CC[C@H]2OCC[C@@H](C(=O)NCC3CC3)[C@H]2C1 | 1.27
CN1CCN(Cc2cn3c(n2)CN(C(=O)c2cccn2C)CC3)CC1 | 2.89
COCCN1CC[C@H]2CN(c3cc(OC)ncn3)C[C@@H]2C1=O | 10.3
O=C(O)CN1CCC(F)(F)C2(CCN(c3ccccc3)C2)C1 (stereo not drawn) | 10.7
Cn1cc(C(=O)NCc2cn3c(n2)CN(C2CCOCC2)CC3)cn1 | 11.2
c1cncc(C2CC3(CCN(c4cnccn4)CC3)c3ccccc32)c1 (stereo not drawn) | 11.2
O=C(N1CCCC1)N1CCC[C@]2(C[C@@H](OCc3ccncc3)CO2)C1 | 7.19
Cc1cnc(N2CCC3(CC(=O)N(Cc4csc(C)n4)C3)C2)nc1 (stereo not drawn) | -0.211
Cn1cc(CN2CC[C@@H](NS(C)(=O)=O)[C@@H]2Cc2cccnc2)cn1 | -74.4
Cn1cc(N2CC3(CCN(Cc4ccsc4)CC3)OCC2=O)cn1 | -82.8
O=C(NCc1ccccn1)[C@@H]1CCO[C@@H]2CCN(Cc3ccoc3)C[C@H]21 | 5.33
COCC1CN(S(=O)(=O)Cc2ccccc2)Cc2c1cnn2C (stereo not drawn) | -3.61
CC(C)=CCN1C[C@@H]2CC[C@H]1CN(Cc1coc(C)n1)C2 | 1.25
CCCn1nccc1NC(=O)CN1CCc2cnc(C(C)C)nc2C1 | -5.59

From ChEMBL document CHEMBL4513216, “Probing the Open Global Health Chemical Diversity Library for Multistage-Active Starting Points for Next-Generation Antimalarials” (ACS Infect Dis, 2020)
